This is an account of results in ChEMBL document CHEMBL3046604, “Synthesis and fungistatic activity of new groups of 2,4-dihydroxythiobenzoyl derivatives against phytopathogenic fungi” (J Agric Food Chem, 2003).

In series [1] the test system is Fusarium culmorum. As to the kind of experiment: Fungistatic activity against Fusarium culmorum assessed as mycelial growth inhibition at 200 ug/ml after 4 to 8 days relative to control. The series is classed as functional. As to conditions: read-out: GI. An outline of the steps:
(§1)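 Compound solutions or suspensions were diluted into PDA agar to final 200 or 20 µg/mL and poured into Petri dishes. Once the agar set, mycelium-covered agar disks of the fungus were placed at three sites on the surface. Linear colony growth was measured after 4-8 days, depending on the culture. Inhibition J = [(C − T)/C] × 100 versus untreated control, reported on a four-degree scale.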

Series [2] is described as follows: Lipophilicity, log K of the compound in methanol-water mixture by HPLC. The series is classed as physicochemical. An outline of the steps: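 Reversed-phase HPLC on a Hypersil BDS C18 column (5 µm, 150 × 4.6 mm) with UV detection at 320 nm. Samples were dissolved in methanol. Mobile phase was methanol at varying volume fractions in 10 mM acetate buffer pH 4, run at 1 mL/min and room temperature. Dead time was taken from injection of acetone dissolved in water.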

Series [3] has as its system Blumeria graminis. As to the kind of experiment: Fungistatic activity against Blumeria graminis infested wheat seedling assessed as inhibition of fungal infection at 1000 ug/ml applied as spray after 7 to 14 days under green house conditions relative to control. The series is classed as functional. The gist of the method: (§2)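 Greenhouse test on healthy wheat seedlings with Erysiphe graminis. At the well-developed first-leaf stage, plants were sprayed with compound solution at 1000 or 500 µg/mL, 10 mL of solution per treatment, with three repeats in 9 cm paraffin cups.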

Series [4] concerns Botrytis cinerea. As to the kind of experiment: Fungistatic activity against Botryotinia fuckeliana assessed as mycelial growth inhibition at 200 ug/ml after 4 to 8 days relative to control. The series is classed as functional. As to conditions: read-out: GI. An outline of the steps:
as §1

The subject of series [5] is Rhizoctonia solani. As to the kind of experiment: Fungistatic activity against Rhizoctonia solani assessed as mycelial growth inhibition at 20 ug/ml after 4 to 8 days relative to control. The series is classed as functional. The settings on record: read-out: GI. An outline of the steps:
as §1

Series [6] concerns Phytophthora cactorum. The series is described as follows: Fungistatic activity against Phytophthora cactorum assessed as mycelial growth inhibition at 200 ug/ml after 4 to 8 days relative to control. As to conditions: read-out: GI. The series is classed as functional. An outline of the steps:
as §1

Series [7] concerns Alternaria alternata. The series is described as follows: Fungistatic activity against Alternaria alternata assessed as mycelial growth inhibition at 200 ug/ml after 4 to 8 days relative to control. As to conditions: read-out: GI. The series is classed as functional. An outline of the steps: as §1
The subject of series [8] is Alternaria alternata. As to the kind of experiment: Fungistatic activity against Alternaria alternata assessed as mycelial growth inhibition at 20 ug/ml after 4 to 8 days relative to control. The series is classed as functional. The settings on record: read-out: GI. The gist of the method: as §1
Series [9] concerns Fusarium culmorum. The series is described as follows: Fungistatic activity against Fusarium culmorum assessed as mycelial growth inhibition at 20 ug/ml after 4 to 8 days relative to control. The series is classed as functional. As to conditions: read-out: GI. An outline of the steps: as §1
Series [10] relates to Botrytis cinerea. As to the kind of experiment: Fungistatic activity against Botryotinia fuckeliana assessed as mycelial growth inhibition at 20 ug/ml after 4 to 8 days relative to control. The series is classed as functional. The settings on record: read-out: GI. The gist of the method:
as §1

In series [11] the test system is Blumeria graminis. As to the kind of experiment: Fungistatic activity against Blumeria graminis infested wheat seedling assessed as inhibition of fungal infection at 500 ug/ml applied as spray after 7 to 14 days under green house conditions relative to control. The series is classed as functional. The gist of the method:
as §2

The test system of series [12] is Rhizoctonia solani. As to the kind of experiment: Fungistatic activity against Rhizoctonia solani assessed as mycelial growth inhibition at 200 ug/ml after 4 to 8 days relative to control. The series is classed as functional. The settings on record: read-out: GI. The gist of the method: as §1
The subject of series [13] is Phytophthora cactorum. The series is described as follows: Fungistatic activity against Phytophthora cactorum assessed as mycelial growth inhibition at 20 ug/ml after 4 to 8 days relative to control. The settings on record: read-out: GI. The series is classed as functional. The gist of the method: as §1

As usually defined, the inhibition is the share of the control response that was lost under treatment. Regarding `O=C(Nc1ccccc1)c1ccccc1NC(=S)c1ccc(O)cc1O`, the inhibition of growth at 200 µg/mL in the series with Fusarium culmorum [1] was determined as 61%; with Botrytis cinerea [4], 41%; with Phytophthora cactorum [6] it was 61%; with Alternaria alternata [7] it was 61%; in the series with Rhizoctonia solani [12], 61%. Besides, the “log K” value in series [2] is on record as -0.37. Besides, the inhibition at 1000 µg/mL in the series on Blumeria graminis [3] amounted to 41%. The inhibition of growth at 20 µg/mL in the series on Rhizoctonia solani [5] worked out at 21%; in the series on Alternaria alternata [8], 0%; with Fusarium culmorum [9], 0%; in the series with Botrytis cinerea [10], 0%; in the series with Phytophthora cactorum [13] it was 0%. Further, in the series with Blumeria graminis [11], the inhibition at 500 µg/mL was found to be 0%.

As for `Oc1ccc(C(=S)NNC(=S)Nc2cccc(Cl)c2)c(O)c1`, the inhibition of growth at 200 µg/mL was determined as 0% in the series with Fusarium culmorum [1]; 0% in the series on Botrytis cinerea [4]; 61% with Phytophthora cactorum [6]; 0% in the series with Alternaria alternata [7]; 0% in the series on Rhizoctonia solani [12]. The “log K” value in series [2] came to 0.229. Also, the inhibition at 1000 µg/mL in the series on Blumeria graminis [3] stood at 0%. Further, the inhibition of growth at 20 µg/mL with Rhizoctonia solani [5], in the series with Alternaria alternata [8], in the series with Fusarium culmorum [9], in the series on Botrytis cinerea [10] and in the series with Phytophthora cactorum [13] was 0% in each case. Besides, the inhibition at 500 µg/mL with Blumeria graminis [11] was found to be 0%.

For `Oc1ccc(C(=S)NC(=S)c2cccnc2)c(O)c1`, the inhibition of growth at 200 µg/mL in the series on Fusarium culmorum [1] was found to be 81%; with Botrytis cinerea [4] it was 81%; in the series with Phytophthora cactorum [6] it was 81%; in the series on Alternaria alternata [7], 61%; in the series on Rhizoctonia solani [12], 61%. In [2], the “log K” value was determined as 0.751. Further, the inhibition at 1000 µg/mL with Blumeria graminis [3] is 21%. In addition, the inhibition of growth at 20 µg/mL in the series with Rhizoctonia solani [5], in the series on Alternaria alternata [8], in the series on Fusarium culmorum [9], with Botrytis cinerea [10] and with Phytophthora cactorum [13] was 0% in each case. The inhibition at 500 µg/mL in the series with Blumeria graminis [11] was found to be 0%.

On to `CC(C)(C)c1nnc(NC(=S)c2ccc(O)cc2O)s1`, for which the inhibition of growth at 200 µg/mL in the series on Fusarium culmorum [1], with Botrytis cinerea [4], in the series with Phytophthora cactorum [6], with Alternaria alternata [7] and with Rhizoctonia solani [12] was 0% throughout. In series [2], the “log K” value is listed as -0.131. Further, the inhibition at 1000 µg/mL in the series with Blumeria graminis [3] was determined as 21%. Further, the inhibition of growth at 20 µg/mL in the series with Rhizoctonia solani [5], in the series on Alternaria alternata [8], in the series on Fusarium culmorum [9], in the series on Botrytis cinerea [10] and in the series with Phytophthora cactorum [13] was 0% throughout. The inhibition at 500 µg/mL in the series with Blumeria graminis [11] came out at 0%.

`Oc1ccc(C(=S)Nc2ccc(Oc3ccccc3)cc2)c(O)c1`: the inhibition of growth at 200 µg/mL with Fusarium culmorum [1] worked out at 0%; in the series with Botrytis cinerea [4], 0%; with Phytophthora cactorum [6] it was 21%; in the series on Alternaria alternata [7], 41%; in the series with Rhizoctonia solani [12], 21%. Further, the “log K” value in [2] worked out at 1.305. In the series with Blumeria graminis [3], the inhibition at 1000 µg/mL is 0%. Further, the inhibition of growth at 20 µg/mL with Rhizoctonia solani [5], with Alternaria alternata [8], in the series with Fusarium culmorum [9], with Botrytis cinerea [10] and in the series with Phytophthora cactorum [13] was 0% throughout. Besides, the inhibition at 500 µg/mL in the series with Blumeria graminis [11] turned out to be 0%.

Consider `Oc1ccc(C(=S)Nc2ccc(OCc3ccccc3)cc2)c(O)c1`, for which the inhibition of growth at 200 µg/mL in the series with Fusarium culmorum [1] turned out to be 21%; in the series with Botrytis cinerea [4], 61%; with Phytophthora cactorum [6] it was 41%; in the series on Alternaria alternata [7], 61%; in the series with Rhizoctonia solani [12] it was 41%. Moreover, the “log K” value in series [2] worked out at 0.423. Also, in the series on Blumeria graminis [3], the inhibition at 1000 µg/mL was 21%. Besides, the inhibition of growth at 20 µg/mL was 0% in the series on Rhizoctonia solani [5]; 0% in the series on Alternaria alternata [8]; 0% in the series with Fusarium culmorum [9]; 21% in the series with Botrytis cinerea [10]; 0% in the series on Phytophthora cactorum [13]. For the same molecule, in the series with Blumeria graminis [11], the inhibition at 500 µg/mL turned out to be 0%.

Take `N#CCc1nn(-c2ccccc2)c(NC(=S)c2ccc(O)cc2O)c1C#N`: the inhibition of growth at 200 µg/mL came out at 0% in the series with Fusarium culmorum [1]; 21% in the series with Botrytis cinerea [4]; 61% in the series on Phytophthora cactorum [6]; 41% with Alternaria alternata [7]; 21% in the series on Rhizoctonia solani [12]. Besides, in [2], the “log K” value is on record as 0.373. Also, the inhibition at 1000 µg/mL in the series on Blumeria graminis [3] was found to be 21%. The inhibition of growth at 20 µg/mL in the series on Rhizoctonia solani [5], with Alternaria alternata [8], in the series with Fusarium culmorum [9], with Botrytis cinerea [10] and in the series on Phytophthora cactorum [13] was 0% throughout. The inhibition at 500 µg/mL in the series with Blumeria graminis [11] was 0%.

On to `Oc1ccc(C(=S)Nc2cc(C(F)(F)F)ccc2N2CCOCC2)c(O)c1`, for which the inhibition of growth at 200 µg/mL is 21% with Fusarium culmorum [1]; 21% with Botrytis cinerea [4]; 41% with Phytophthora cactorum [6]; 21% in the series on Alternaria alternata [7]; 0% in the series on Rhizoctonia solani [12]. Moreover, the “log K” value in [2] is recorded as 0.035. Further, in the series on Blumeria graminis [3], the inhibition at 1000 µg/mL came to 0%. For the same molecule, the inhibition of growth at 20 µg/mL in the series on Rhizoctonia solani [5], in the series with Alternaria alternata [8], in the series with Fusarium culmorum [9], in the series on Botrytis cinerea [10] and in the series on Phytophthora cactorum [13] was 0% throughout. In the series with Blumeria graminis [11], the inhibition at 500 µg/mL was 0%.

`O=C(O)c1cc2cc(OCc3ccccc3)ccc2n1C(=S)c1ccc(O)cc1O`: the inhibition of growth at 200 µg/mL in the series with Fusarium culmorum [1] worked out at 21%; in the series on Botrytis cinerea [4], 0%; in the series on Phytophthora cactorum [6], 41%; with Alternaria alternata [7] it was 21%; in the series on Rhizoctonia solani [12] it was 0%. In addition, in series [2], the “log K” value was found to be 0.405. Further, the inhibition at 1000 µg/mL in the series with Blumeria graminis [3] came out at 21%. Further, the inhibition of growth at 20 µg/mL in the series with Rhizoctonia solani [5], in the series with Alternaria alternata [8], with Fusarium culmorum [9], in the series with Botrytis cinerea [10] and in the series on Phytophthora cactorum [13] was 0% throughout. In addition, in the series with Blumeria graminis [11], the inhibition at 500 µg/mL turned out to be 0%.

Consider `Oc1ccc(C(=S)NN=C(c2ccccc2)c2ccccc2)c(O)c1`, for which the inhibition of growth at 200 µg/mL came to 0% with Fusarium culmorum [1]; 0% with Botrytis cinerea [4]; 41% with Phytophthora cactorum [6]; 41% with Alternaria alternata [7]; 0% in the series with Rhizoctonia solani [12]. Also, in series [2], the “log K” value stood at 0.642. For the same molecule, in the series on Blumeria graminis [3], the inhibition at 1000 µg/mL came out at 21%. Besides, the inhibition of growth at 20 µg/mL in the series on Rhizoctonia solani [5], with Alternaria alternata [8], with Fusarium culmorum [9], with Botrytis cinerea [10] and in the series with Phytophthora cactorum [13] was 0% in each case. Besides, in the series on Blumeria graminis [11], the inhibition at 500 µg/mL turned out to be 0%.
